Screens deposited in PubChem BioAssay by The Scripps Research Institute Molecular Screening Center.
Shown are actives, neighbours in structure and some others; about 3.1% of the full set was active somewhere.
OX1R antag-1: OX1R (HCRTR1) antagonists, primary screen, fluorescence, CHO/OX1R cells, Fluo-8 calcium, orexin A | Fluo-8 calcium fluorescence | inhibition, % at 5 µM | 330,000 tested, 0.43% active | AID 434989, 2010;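 active = inhibition above its plate's threshold, mean inhibition of all tested compounds on the plate plus 3 SD, cut at about 37% in these data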;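 note: 0% = orexin A challenge wells and 100% = SB-334867-A antagonist wells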
GPR7 antag: GPR7 receptor antagonists, primary screen, cell-based, fluorescence, single concentration; Neuropeptides B/W receptor type 1 (Homo sapiens), P48145; 290,000 tested, 1.1% active; GPR7-expressing cells, fluorescence antagonist assay; inhibition, % at 4.4 µM; in the data active = inhibition above about 16%, passing the limit was not always enough;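 note: cells stimulated with the agonist NPW; 0% = agonist with vehicle and 100% = vehicle without agonist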
CHO parental Ca: ATP-evoked calcium signal inhibitors, parental CHO, primary screen, counter-screen for OX1R antagonist project, cell-based, fluorescence, Fluo-8 calcium dye; parental CHO-K1, ATP-induced calcium, Fluo-8 fluorescence; inhibition, % at 5.6 µM; 330,000 tested, 0.63% active;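 active = inhibition above that plate's mean sample inhibition plus 3 SD, cut at about 26% in these data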;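 note: 0% = ATP-challenged DMSO wells and 100% = DMSO wells without ATP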
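Material: parental CHO cells / Compound: single nominal dose of 5.6 µM per compound / Signal: Fluo-8 fluorescence / Replicates: singlicate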
GalR3 antag: GalR3 antagonists in HEK293 cells, primary screen, cell-based, fluorescence readout; inhibition, % at 3 µM; 360,000 tested, 0.44% active; HEK293 GalR3-CNG cAMP membrane potential fluorescence; galR3 body fused to GalR1 C-terminus; AID 651719, 2012;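 active = inhibition above the screen-wide average plus 3 SD, cut at about 13% in these data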;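 note: forskolin and galanin both at EC90 stimulate the cells; cAMP rise reported by CNG channel membrane potential dye signal; 0% = forskolin plus galanin with DMSO and 100% = forskolin alone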
Target sequence (O60755 1-299 limits assumed): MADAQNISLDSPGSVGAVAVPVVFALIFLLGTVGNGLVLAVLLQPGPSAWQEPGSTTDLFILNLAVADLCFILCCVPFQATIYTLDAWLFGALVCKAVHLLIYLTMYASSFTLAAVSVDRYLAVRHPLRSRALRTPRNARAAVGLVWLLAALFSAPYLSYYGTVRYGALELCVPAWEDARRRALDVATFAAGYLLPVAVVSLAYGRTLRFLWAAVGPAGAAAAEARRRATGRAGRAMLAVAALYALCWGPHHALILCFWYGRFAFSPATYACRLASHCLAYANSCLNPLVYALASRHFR
OX1R antag-2: antagonists of human orexin 1 receptor (OX1R) | OX1R-expressing cells, FRET antagonist read-out | 330,000 tested, 1.8% active | Orexin/Hypocretin receptor type 1 (Homo sapiens), O43613 | inhibition, % at 6.6 µM; in the data active = inhibition mostly above about 38%, no sharp cut-off; inactive = mostly below about 40%;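 note: 0% = agonist challenge alone and 100% = reference antagonist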
GPR7 antag cf: GPR7 receptor antagonists, confirmation, cell-based, fluorescence, single concentration | shares compounds with GPR7 antag | inhibition, % at 4.4 µM | GPR7-expressing cells, calcium fluorescence antagonist mode | 2,400 tested, 52% active; in the data active = inhibition above about 24%;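 note: stimulated with the GPR7 agonist NPW; 0% = agonist plus vehicle and 100% = vehicle alone without agonist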
MCHR1 antagonist: MCHR1 antagonists in cells, counter-screen for GPR7 antagonist project, cell-based, fluorescence, human. AID 2148, 2009. inhibition, % at 4.4 µM. 2,400 tested, 62% active. shares compounds with GPR7 antag. MCHR1-expressing cells, fluorescence antagonist assay; in the data active = inhibition above about 22%;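 note: 0% = vehicle with agonist and 100% = vehicle without agonist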
The depositor's hits bear a star; x = no result shown.

SMILES | OX1R antag-1 | GPR7 antag | CHO parental Ca | GalR3 antag | OX1R antag-2 | GPR7 antag cf | MCHR1 antagonist
O=C(c1ccc(Cl)c(Cl)c1)N(Cc1ccco1)c1ccc(O)cc1 | -9.8 | 28.7* | -20.4 | -4.3 | 10.5 | 2.8 | 3.7
CC(=O)c1cccc(NC(=O)c2ccc(N(Cc3ccc(C)cc3)S(C)(=O)=O)cc2)c1 | -2.8 | 36.7* | 6.7 | -7.2 | 25.7 | 15.8 | 49.5*
CCC1CCCCN1C(=O)c1sc2nc(C)nc(N(CC)CC)c2c1C (stereo unspecified) | -39.0 | 24.9* | -13.8 | -2.0 | 12.6 | 21.0 | 19.4
O=C(OCc1ccccc1)C1=NNC2C(=O)N(c3ccccc3)C(=O)C12 (stereo unspecified) | -2.1 | 22.8* | -5.5 | -2.9 | 0.2 | -2.1 | -5.8
Cc1ccc(S(=O)(=O)N(Cc2ccc(F)cc2)Cc2ccco2)cc1 | 9.2 | 32.1* | 24.4 | -5.5 | 20.1 | 30.3* | 58.0*
O=[N+]([O-])c1ccc(-c2csc3[n+]2CCS3)cc1 | -20.2 | 28.9* | -13.5 | -2.1 | 74.0* | -1.4 | 13.8
Nc1[nH]c(C(=O)c2ccccc2)c(-c2cccc(C(F)(F)F)c2)c1C(=O)NCCc1c[nH]c2ccccc12 | x | x | x | -8.9 | x | x | x
COC(=O)c1ccc(NC(=O)Nc2ccc([N+](=O)[O-])cc2)cc1 | 37.1* | 46.7* | 67.3* | -11.1 | 45.4 | 70.8* | 67.3*
Cc1ccccc1CC1(CO)CCCN(C(=O)c2cc(Cl)ccc2F)C1 (stereo unspecified) | -7.5 | x | -16.4 | -7.9 | 14.6 | x | 7.3
Cc1cc(S(=O)(=O)NCCCN2CCOCC2)ccc1Br | -32.8 | x | -6.2 | 0.9 | 2.2 | x | x
Cc1nnc(N/N=C/C(C)c2ccccc2)[nH]c1=O (stereo unspecified) | -12.3 | -17.3 | -7.6 | 0.9 | 3.9 | x | x
COc1cc(C2NC(=S)NC(O)(C(F)(F)F)C2C(=O)c2cccs2)cc(OC)c1O (stereo unspecified) | -7.6 | -8.2 | -8.1 | 0.8 | -0.6 | x | x
CCOC(=O)/C(C)=C1\NC(C)(C)Cc2ccccc21 | x | 23.9* | x | -4.2 | x | 13.7 | 7.5
COc1ccc(N(CC(=O)NCc2ccc(Cl)cc2)S(=O)(=O)c2ccccc2[N+](=O)[O-])c(OC)c1 | -4.4 | 37.4* | -13.3 | -4.8 | 26.2 | 34.0* | 37.6*
CCc1ccc(-c2cc(C)no2)cc1S(=O)(=O)NCc1ccccc1OC | 14.6 | 31.2* | 7.2 | 0.3 | 35.6 | 7.2 | 31.4*
COc1ccc(N(C)S(=O)(=O)c2ccc(Cl)c(C(=O)NCCc3ccc(Cl)cc3)c2)cc1 | -2.0 | 44.8* | -25.7 | -7.4 | 23.0 | 48.2* | 49.6*
O=C(N[C@H](C(=O)N1CCC[C@H]1C(=O)NCCc1ccccc1Cl)c1ccccc1)c1ccc(Cl)c(Cl)c1 | x | x | x | -9.2 | x | x | x
CCN(CC)CCNC(=O)CCc1c(C)nc2c(c(C)nn2-c2ccc(C)cc2)c1C | x | x | x | -15.1 | x | x | 17.9
CCC(=O)Nc1c(-c2ccc(Cl)cc2)c(=O)c2ccccc2n1C | x | -19.8 | x | -12.2 | x | x | x
COc1ccc(CN(C)C(=O)c2ccc(NS(=O)(=O)c3ccc(F)cc3)cc2)c(OC)c1 | -6.3 | 22.3* | 1.4 | 5.1 | 6.3 | 9.8 | 1.6
CC(C)CC(NC(=O)C1CCC(C)CC1)C(=O)Nc1cccnc1 (stereo unspecified) | -26.6 | 28.2* | -9.3 | -2.6 | 6.2 | -13.1 | 33.8*
Clc1ccc(-c2csc(=Nc3cccnc3)n2CCCn2ccnc2)cc1Cl | -31.4 | 27.8* | -23.6 | 0.7 | 38.0 | 28.5* | 39.8*
CCc1ccc(NC(=O)c2nc(S(=O)(=O)Cc3ccccc3)ncc2Cl)cc1 | 63.2* | 56.1* | 57.3* | -7.1 | 23.5 | 88.1* | 102.8*
CCCCCCCNC(=O)C1(CC2CC(c3ccc(Cl)cc3)=NO2)CCNCC1 (stereo unspecified) | -48.9 | 29.7 | -21.4 | -13.4 | 15.8 | x | x
